According to ChEMBL document CHEMBL2169806, “Design, synthesis, and pharmacological evaluation of N-acylhydrazones and novel conformationally constrained compounds as selective and potent orally active phosphodiesterase-4 inhibitors” (J Med Chem, 2012):

tested on: Mus musculus; assay: Antiinflammatory activity in A/J mouse lung assessed as inhibition of LPS-induced TNFalpha production at 100 umol/kg, po administered 1 hr prior to LPS-challenge measured after 18 hrs relative to vehicle-treated control; type: functional; details: not given

With `COc1ccc(/C=N/N(C)c2ncnc3ccccc23)cc1OC` as the compound, how does the inhibition in vivo at 100 µmol/kg read?
Its inhibition in vivo at 100 µmol/kg is 70%.

For `COc1ccc(/C=N/N(C)C(=O)c2ccc(OC)c(OC)c2)cc1OC`, which inhibition in vivo at 100 µmol/kg is on record?
The inhibition in vivo at 100 µmol/kg was 74%.

With `COc1ccc(/C=N/N(C)C(=O)c2ccccc2OC)cc1OC` as the compound, how does the inhibition in vivo at 100 µmol/kg read?
The inhibition in vivo at 100 µmol/kg was 100%.

For `COc1ccc(/C=N/N(C)C(=O)c2ccc(Cl)cc2)cc1OC`, which inhibition in vivo at 100 µmol/kg is on record?
The inhibition in vivo at 100 µmol/kg was 54%.

tested on: Mus musculus; assay: Antiinflammatory activity in A/J mouse assessed as inhibition of neutrophil accumulation in bronchoalveolar space at 100 umol/kg, po administered 1 hr prior to LPS-challenge measured after 18 hrs relative to vehicle-treated control; type: functional; details: Lung

Which inhibition in vivo at 100 µmol/kg does the source give for `COc1ccc(/C=N/N(C)c2ncnc3ccccc23)cc1OC` here?
The inhibition in vivo at 100 µmol/kg was 49%.

For `COc1ccc(/C=N/N(C)C(=O)c2ccc(OC)c(OC)c2)cc1OC`, which inhibition in vivo at 100 µmol/kg is on record?
The inhibition in vivo at 100 µmol/kg was 50%.

For `COc1ccc(/C=N/N(C)C(=O)c2ccccc2OC)cc1OC`, which inhibition in vivo at 100 µmol/kg is on record?
Its inhibition in vivo at 100 µmol/kg is 53%.

For `COc1ccc(/C=N/N(C)C(=O)c2ccc(Cl)cc2)cc1OC`, which inhibition in vivo at 100 µmol/kg is on record?
The inhibition in vivo at 100 µmol/kg was 54%.

tested on: Mus musculus; assay: Antiinflammatory activity in A/J mouse assessed as inhibition of leukocyte accumulation in bronchoalveolar space at 100 umol/kg, po administered 1 hr prior to LPS-challenge measured after 18 hrs relative to vehicle-treated control; type: functional; details: Lung

For `COc1ccc(/C=N/N(C)c2ncnc3ccccc23)cc1OC`, which inhibition in vivo at 100 µmol/kg is on record?
Its inhibition in vivo at 100 µmol/kg is 47%.

For `COc1ccc(/C=N/N(C)C(=O)c2ccc(OC)c(OC)c2)cc1OC`, which inhibition in vivo at 100 µmol/kg is on record?
The inhibition in vivo at 100 µmol/kg was 53%.

Which inhibition in vivo at 100 µmol/kg does the source give for `COc1ccc(/C=N/N(C)C(=O)c2ccccc2OC)cc1OC` here?
Its inhibition in vivo at 100 µmol/kg is 52%.

For `COc1ccc(/C=N/N(C)C(=O)c2ccc(Cl)cc2)cc1OC`, which inhibition in vivo at 100 µmol/kg is on record?
The inhibition in vivo at 100 µmol/kg was 69%.

organism: Bos taurus; assay: Inhibition of bovine PDE5 using […] as substrate at 10 uM; details: not given

For `COc1ccc(/C=N/N(C)C(=O)c2ccc(OC)c(OC)c2)cc1OC`, which inhibition is on record?
The inhibition was 30.9%.

For `COc1ccc(/C=N/N(C)C(=O)c2ccccc2OC)cc1OC`, which inhibition is on record?
Its inhibition is 13.9%.

With `COc1ccc(/C=N/N(C)C(=O)c2ccc(Cl)cc2)cc1OC` as the compound, how does the inhibition read?
The inhibition was 27.5%.

tested on: Mus musculus; assay: Antiinflammatory activity in A/J mouse assessed as inhibition of LPS-induced airway elastance provoked by methacholine at 100 umol/kg, po administered 1 hr prior to LPS-challenge measured after 18 hrs relative to vehicle-treated control; type: functional; details: not given

For `COc1ccc(/C=N/N(C)c2ncnc3ccccc23)cc1OC`, which inhibition in vivo at 100 µmol/kg is on record?
Its inhibition in vivo at 100 µmol/kg is 66%.

Which inhibition in vivo at 100 µmol/kg does the source give for `COc1ccc(/C=N/N(C)C(=O)c2ccc(OC)c(OC)c2)cc1OC` here?
Its inhibition in vivo at 100 µmol/kg is 79%.

With `COc1ccc(/C=N/N(C)C(=O)c2ccccc2OC)cc1OC` as the compound, how does the inhibition in vivo at 100 µmol/kg read?
Its inhibition in vivo at 100 µmol/kg is 59%.

Which inhibition in vivo at 100 µmol/kg does the source give for `COc1ccc(/C=N/N(C)C(=O)c2ccc(Cl)cc2)cc1OC` here?
Its inhibition in vivo at 100 µmol/kg is 72%.

organism: Bos taurus; assay: Inhibition of bovine PDE4 using [3H]cAMP as substrate at 10 uM; details: not given
Outline: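 Enzyme was PDE4 isolated from the media layer of bovine aorta, run in the two-step activity assay at 1 μM cAMP.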

Which inhibition does the source give for `COc1ccc(/C=N/N(C)c2ncnc3ccccc23)cc1OC` here?
Its inhibition is 98%.

For `COc1ccc(/C=N/N(C)C(=O)c2ccc(OC)c(OC)c2)cc1OC`, which inhibition is on record?
Its inhibition is 95.8%.

Which inhibition does the source give for `COc1ccc(/C=N/N(C)C(=O)c2ccccc2OC)cc1OC` here?
Its inhibition is 97.8%.

For `COc1ccc(/C=N/N(C)C(=O)c2ccc(Cl)cc2)cc1OC`, which inhibition is on record?
Its inhibition is 97%.

tested on: Mus musculus; assay: Antiinflammatory activity in A/J mouse lung assessed as inhibition of LPS-induced IL6 production at 100 umol/kg, po administered 1 hr prior to LPS-challenge measured after 18 hrs relative to vehicle-treated control; type: functional; details: not given

With `COc1ccc(/C=N/N(C)c2ncnc3ccccc23)cc1OC` as the compound, how does the inhibition in vivo at 100 µmol/kg read?
The inhibition in vivo at 100 µmol/kg was 86%.

Which inhibition in vivo at 100 µmol/kg does the source give for `COc1ccc(/C=N/N(C)C(=O)c2ccc(OC)c(OC)c2)cc1OC` here?
The inhibition in vivo at 100 µmol/kg was 65%.

With `COc1ccc(/C=N/N(C)C(=O)c2ccccc2OC)cc1OC` as the compound, how does the inhibition in vivo at 100 µmol/kg read?
Its inhibition in vivo at 100 µmol/kg is 99%.

Which inhibition in vivo at 100 µmol/kg does the source give for `COc1ccc(/C=N/N(C)C(=O)c2ccc(Cl)cc2)cc1OC` here?
Its inhibition in vivo at 100 µmol/kg is 59%.

target: T1, cGMP-dependent 3',5'-cyclic phosphodiesterase (Homo sapiens, UniProt O00408); assay: Inhibition of human PDE2 using [3H]cAMP as substrate at 10 uM; details: not given
T1 sequence (O00408 whole entry): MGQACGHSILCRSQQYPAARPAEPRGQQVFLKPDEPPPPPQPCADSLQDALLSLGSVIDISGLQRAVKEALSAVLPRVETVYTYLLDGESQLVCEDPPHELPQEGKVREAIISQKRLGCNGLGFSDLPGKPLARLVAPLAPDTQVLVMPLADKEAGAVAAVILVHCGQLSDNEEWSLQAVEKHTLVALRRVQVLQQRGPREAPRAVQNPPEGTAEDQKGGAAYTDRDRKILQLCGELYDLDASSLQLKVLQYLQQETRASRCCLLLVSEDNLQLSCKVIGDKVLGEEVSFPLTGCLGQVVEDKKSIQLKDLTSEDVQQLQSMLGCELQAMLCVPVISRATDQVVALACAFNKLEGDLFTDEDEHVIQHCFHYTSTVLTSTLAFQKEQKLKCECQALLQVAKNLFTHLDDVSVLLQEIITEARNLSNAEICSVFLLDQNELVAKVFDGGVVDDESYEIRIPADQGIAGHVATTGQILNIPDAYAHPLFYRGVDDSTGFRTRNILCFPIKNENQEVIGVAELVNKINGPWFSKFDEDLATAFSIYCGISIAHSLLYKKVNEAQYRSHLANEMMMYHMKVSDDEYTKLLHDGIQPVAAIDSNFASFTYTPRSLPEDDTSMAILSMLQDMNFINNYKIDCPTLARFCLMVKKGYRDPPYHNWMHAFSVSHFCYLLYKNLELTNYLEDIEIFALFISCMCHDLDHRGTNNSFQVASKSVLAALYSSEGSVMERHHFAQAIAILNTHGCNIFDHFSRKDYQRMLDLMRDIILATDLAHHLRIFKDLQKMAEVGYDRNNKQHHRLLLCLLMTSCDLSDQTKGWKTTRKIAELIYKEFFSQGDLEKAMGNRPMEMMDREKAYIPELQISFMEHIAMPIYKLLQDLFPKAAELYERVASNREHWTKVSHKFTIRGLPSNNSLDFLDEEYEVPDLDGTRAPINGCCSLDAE

With `COc1ccc(/C=N/N(C)C(=O)c2ccc(OC)c(OC)c2)cc1OC` as the compound, how does the inhibition read?
The inhibition was 40.8%.

Which inhibition does the source give for `COc1ccc(/C=N/N(C)C(=O)c2ccc(Cl)cc2)cc1OC` here?
Its inhibition is 26.6%.

tested on: not listed separately; assay: Inhibition of bovine PDE4 using [3H]cAMP as substrate; set-up: species or system Bos taurus; details: not given

With `COc1ccc(/C=N/N(C)c2ncnc3ccccc23)cc1OC` as the compound, how does the IC50 read?
The IC50 was 190 nM.

For `COc1ccc(/C=N/N(C)C(=O)c2ccc(OC)c(OC)c2)cc1OC`, which IC50 is on record?
Its IC50 is 300 nM.

For `COc1ccc(/C=N/N(C)C(=O)c2ccccc2OC)cc1OC`, which IC50 is on record?
The IC50 was 210 nM.

With `COc1ccc(/C=N/N(C)C(=O)c2ccc(Cl)cc2)cc1OC` as the compound, how does the IC50 read?
The IC50 was 150 nM.

tested on: Mus musculus; assay: Antiinflammatory activity in A/J mouse assessed as inhibition of LPS-induced airway resistance provoked by methacholine at 100 umol/kg, po administered 1 hr prior to LPS-challenge measured after 18 hrs relative to vehicle-treated control; type: functional; details: not given

For `COc1ccc(/C=N/N(C)c2ncnc3ccccc23)cc1OC`, which inhibition in vivo at 100 µmol/kg is on record?
The inhibition in vivo at 100 µmol/kg was 82%.

Which inhibition in vivo at 100 µmol/kg does the source give for `COc1ccc(/C=N/N(C)C(=O)c2ccc(OC)c(OC)c2)cc1OC` here?
Its inhibition in vivo at 100 µmol/kg is 92%.

With `COc1ccc(/C=N/N(C)C(=O)c2ccccc2OC)cc1OC` as the compound, how does the inhibition in vivo at 100 µmol/kg read?
The inhibition in vivo at 100 µmol/kg was 61%.

With `COc1ccc(/C=N/N(C)C(=O)c2ccc(Cl)cc2)cc1OC` as the compound, how does the inhibition in vivo at 100 µmol/kg read?
Its inhibition in vivo at 100 µmol/kg is 33%.

target: T1, cGMP-dependent 3',5'-cyclic phosphodiesterase; assay: Inhibition of human PDE2 using [3H]cAMP as substrate; details: not given

For `COc1ccc(/C=N/N(C)C(=O)c2ccccc2OC)cc1OC`, which IC50 is on record?
Its IC50 is 16800 nM.

tested on: not listed separately; assay: Inhibition of PDE6 at 10 uM; details: not given

With `COc1ccc(/C=N/N(C)C(=O)c2ccccc2OC)cc1OC` as the compound, how does the inhibition read?
The inhibition was 11%.

Which inhibition does the source give for `COc1ccc(/C=N/N(C)C(=O)c2ccc(Cl)cc2)cc1OC` here?
The inhibition was 34%.

tested on: PBMC; assay: Antiinflammatory activity in human PBMC assessed as inhibition of LPS-induced TNFalpha production after 24 hrs by ELISA; type: functional, cell-based; details: not given

With `COc1ccc(/C=N/N(C)c2ncnc3ccccc23)cc1OC` as the compound, how does the EC50 read?
Its EC50 is 1300 nM.

With `COc1ccc(/C=N/N(C)C(=O)c2ccc(OC)c(OC)c2)cc1OC` as the compound, how does the EC50 read?
Its EC50 is 1180 nM.

With `COc1ccc(/C=N/N(C)C(=O)c2ccccc2OC)cc1OC` as the compound, how does the EC50 read?
Its EC50 is 1590 nM.

With `COc1ccc(/C=N/N(C)C(=O)c2ccc(Cl)cc2)cc1OC` as the compound, how does the EC50 read?
Its EC50 is 1030 nM.

tested on: not listed separately; assay: Inhibition of PDE6; details: not given

With `COc1ccc(/C=N/N(C)C(=O)c2ccc(OC)c(OC)c2)cc1OC` as the compound, how does the IC50 read?
The IC50 was 17600 nM.

organism: Bos taurus; assay: Inhibition of bovine PDE1 using [3H]cAMP as substrate at 10 uM; details: not given

With `COc1ccc(/C=N/N(C)C(=O)c2ccc(OC)c(OC)c2)cc1OC` as the compound, how does the inhibition read?
Its inhibition is 38.7%.

Which inhibition does the source give for `COc1ccc(/C=N/N(C)C(=O)c2ccccc2OC)cc1OC` here?
Its inhibition is 11%.

For `COc1ccc(/C=N/N(C)C(=O)c2ccc(Cl)cc2)cc1OC`, which inhibition is on record?
The inhibition was 17.7%.

tested on: not listed separately; assay: Inhibition of bovine PDE3 using [3H]cAMP as substrate; set-up: species or system Bos taurus; details: not given

With `COc1ccc(/C=N/N(C)C(=O)c2ccc(OC)c(OC)c2)cc1OC` as the compound, how does the IC50 read?
The IC50 was 18800 nM.

Which IC50 does the source give for `COc1ccc(/C=N/N(C)C(=O)c2ccccc2OC)cc1OC` here?
Its IC50 is 6200 nM.

With `COc1ccc(/C=N/N(C)C(=O)c2ccc(Cl)cc2)cc1OC` as the compound, how does the IC50 read?
The IC50 was 6700 nM.

tested on: PBMC; assay: Antiinflammatory activity in human PBMC assessed as inhibition of LPS-induced TNFalpha production at 10 uM after 24 hrs by ELISA relative to control; type: functional; details: not given

With `COc1ccc(/C=N/N(C)C(=O)c2ccc(OC)c(OC)c2)cc1OC` as the compound, how does the inhibition at 10 µM read?
Its inhibition at 10 µM is 92%.

Which inhibition at 10 µM does the source give for `COc1ccc(/C=N/N(C)C(=O)c2ccccc2OC)cc1OC` here?
Its inhibition at 10 µM is 80%.

Which inhibition at 10 µM does the source give for `COc1ccc(/C=N/N(C)C(=O)c2ccc(Cl)cc2)cc1OC` here?
Its inhibition at 10 µM is 88%.
